How the values were obtained:
Format in all cases: functional
Details in all cases: read-out: Activity
HL-60(TB) = assay: Growth inhibition of human HL-60(TB) cells assessed as cell growth at 10 uM incubated for 48 hrs by sulforhodamine B assay relative to control
Procedure, shortened: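 Screened by the NCI Developmental Therapeutics Program on its panel of 60 human tumour cell lines. Compounds were first tested at a single 10 µM dose, and compounds active there went to dose-response curves. Growth is expressed relative to untreated control (100%). GI50 (50% of maximal proliferation inhibition) and TGI (total growth inhibition) were derived from the dose-response data.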

MOLT-4 = assay: Growth inhibition of human MOLT-4 cells assessed as cell growth at 10 uM incubated for 48 hrs by sulforhodamine B assay relative to control
Procedure, shortened: (§1)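 Submitted to the NCI Developmental Therapeutics Program for the NCI60 human tumour cell line panel. First screen at a single 10 µM concentration. Read-out is growth relative to untreated control cells set at 100%.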

A549 = assay: Growth inhibition of human A549/ATCC cells assessed as cell growth at 10 uM incubated for 48 hrs by sulforhodamine B assay relative to control
Procedure, shortened: (§2)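 NCI Developmental Therapeutics Program NCI60 panel. Compounds that were active in the 10 µM one-dose screen went on to dose–response testing. Growth at each concentration is expressed relative to untreated control (100%). GI50 (concentration giving 50% of maximal inhibition of proliferation) and TGI (concentration giving total growth inhibition) were derived from the curves.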

HOP-92 = assay: Growth inhibition of human HOP-92 cells assessed as cell growth at 10 uM incubated for 48 hrs by sulforhodamine B assay relative to control; procedure, shortened: as §1
NCI-H460 = assay: Growth inhibition of human NCI-H460 cells assessed as cell growth at 10 uM incubated for 48 hrs by sulforhodamine B assay relative to control; procedure, shortened: as §1
COLO 205 = assay: Growth inhibition of human COLO 205 cells assessed as cell growth at 10 uM incubated for 48 hrs by sulforhodamine B assay relative to control; procedure, shortened: as §2
HCC 2998 = assay: Growth inhibition of human HCC 2998 cells assessed as cell growth at 10 uM incubated for 48 hrs by sulforhodamine B assay relative to control; procedure, shortened: as §2
HCT-116 = assay: Growth inhibition of human HCT-116 cells assessed as cell growth at 10 uM incubated for 48 hrs by sulforhodamine B assay relative to control; procedure, shortened: as §1
HCT-15 = assay: Growth inhibition of human HCT-15 cells assessed as cell growth at 10 uM incubated for 48 hrs by sulforhodamine B assay relative to control; procedure, shortened: as §1
KM12 = assay: Growth inhibition of human KM12 cells assessed as cell growth at 10 uM incubated for 48 hrs by sulforhodamine B assay relative to control; procedure, shortened: as §1
SF-295 = assay: Growth inhibition of human SF-295 cells assessed as cell growth at 10 uM incubated for 48 hrs by sulforhodamine B assay relative to control
Procedure, shortened: (§3)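 Run by the NCI Developmental Therapeutics Program as part of its 60-line human tumour panel. Each compound tested at a single 10 µM dose. Growth expressed as % relative to untreated control cells (100%).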

SF-539 = assay: Growth inhibition of human SF-539 cells assessed as cell growth at 10 uM incubated for 48 hrs by sulforhodamine B assay relative to control; procedure, shortened: as §3
SNB-19 = assay: Growth inhibition of human SNB-19 cells assessed as cell growth at 10 uM incubated for 48 hrs by sulforhodamine B assay relative to control; procedure, shortened: as §3
U-251 = assay: Growth inhibition of human U-251 cells assessed as cell growth at 10 uM incubated for 48 hrs by sulforhodamine B assay relative to control; procedure, shortened: as §3
Malme-3M = assay: Growth inhibition of human Malme-3M cells assessed as cell growth at 10 uM incubated for 48 hrs by sulforhodamine B assay relative to control; procedure, shortened: as §1
M14 = assay: Growth inhibition of human M14 cells assessed as cell growth at 10 uM incubated for 48 hrs by sulforhodamine B assay relative to control; procedure, shortened: as §1
MDA-MB-435 = assay: Growth inhibition of human MDA-MB-435 cells assessed as cell growth at 10 uM incubated for 48 hrs by sulforhodamine B assay relative to control; procedure, shortened: as §1
SK-MEL-5 = assay: Growth inhibition of human SK-MEL-5 cells assessed as cell growth at 10 uM incubated for 48 hrs by sulforhodamine B assay relative to control; procedure, shortened: as §3
OVCAR-3 = assay: Growth inhibition of human OVCAR-3 cells assessed as cell growth at 10 uM incubated for 48 hrs by sulforhodamine B assay relative to control; procedure, shortened: as §3
OVCAR-4 = assay: Growth inhibition of human OVCAR-4 cells assessed as cell growth at 10 uM incubated for 48 hrs by sulforhodamine B assay relative to control; procedure, shortened: as §3
OVCAR-8 = assay: Growth inhibition of human OVCAR-8 cells assessed as cell growth at 10 uM incubated for 48 hrs by sulforhodamine B assay relative to control; procedure, shortened: as §3
NCI/ADR-RES = assay: Growth inhibition of human NCI/ADR-RES cells assessed as cell growth at 10 uM incubated for 48 hrs by sulforhodamine B assay relative to control; procedure, shortened: as §1
786-0 = assay: Growth inhibition of human 786-0 cells assessed as cell growth at 10 uM incubated for 48 hrs by sulforhodamine B assay relative to control; procedure, shortened: as §2
A498 = assay: Growth inhibition of human A498 cells assessed as cell growth at 10 uM incubated for 48 hrs by sulforhodamine B assay relative to control; procedure, shortened: as §2
ACHN = assay: Growth inhibition of human ACHN cells assessed as cell growth at 10 uM incubated for 48 hrs by sulforhodamine B assay relative to control
Procedure, shortened: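 NCI Developmental Therapeutics Program NCI60 human tumour cell line panel, one-dose primary screen with every compound at 10 µM. Growth is expressed as % of untreated control cells (100%).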

RXF 393 = assay: Growth inhibition of human RXF 393 cells assessed as cell growth at 10 uM incubated for 48 hrs by sulforhodamine B assay relative to control; procedure, shortened: as §3
SN12C = assay: Growth inhibition of human SN12C cells assessed as cell growth at 10 uM incubated for 48 hrs by sulforhodamine B assay relative to control; procedure, shortened: as §3
UO-31 = assay: Growth inhibition of human UO-31 cells assessed as cell growth at 10 uM incubated for 48 hrs by sulforhodamine B assay relative to control; procedure, shortened: as §3
PC-3 = assay: Growth inhibition of human PC-3 cells assessed as cell growth at 10 uM incubated for 48 hrs by sulforhodamine B assay relative to control; procedure, shortened: as §3
MCF7 = assay: Growth inhibition of human MCF7 cells assessed as cell growth at 10 uM incubated for 48 hrs by sulforhodamine B assay relative to control; procedure, shortened: as §1
T47D = assay: Growth inhibition of human T47D cells assessed as cell growth at 10 uM incubated for 48 hrs by sulforhodamine B assay relative to control; procedure, shortened: as §3
MDA-MB-468 = assay: Growth inhibition of human MDA-MB-468 cells assessed as cell growth at 10 uM incubated for 48 hrs by sulforhodamine B assay relative to control; procedure, shortened: as §1
DU-145 = assay: Growth inhibition of human DU-145 cells assessed as cell growth at 10 uM incubated for 48 hrs by sulforhodamine B assay relative to control; procedure, shortened: as §2

Structure (SMILES) | growth at 10 µM (HL-60(TB)) [%] | growth at 10 µM (MOLT-4) [%] | growth at 10 µM (A549) [%] | growth at 10 µM (HOP-92) [%] | growth at 10 µM (NCI-H460) [%] | growth at 10 µM (COLO 205) [%] | growth at 10 µM (HCC 2998) [%] | growth at 10 µM (HCT-116) [%] | growth at 10 µM (HCT-15) [%] | growth at 10 µM (KM12) [%] | growth at 10 µM (SF-295) [%] | growth at 10 µM (SF-539) [%] | growth at 10 µM (SNB-19) [%] | growth at 10 µM (U-251) [%] | growth at 10 µM (Malme-3M) [%] | growth at 10 µM (M14) [%] | growth at 10 µM (MDA-MB-435) [%] | growth at 10 µM (SK-MEL-5) [%] | growth at 10 µM (OVCAR-3) [%] | growth at 10 µM (OVCAR-4) [%] | other results
COc1ccc(S(=O)(=O)n2ccc(-c3ccc4c(c3)CCC(C)(C)O4)n2)cc1 | 60 | 65.9 | 74 | 61.4 | 75.4 | 107 | 88.9 | 68.3 | 97.6 | 81.9 | 47.7 | 103 | 87.1 | 84.2 | 110 | 86.5 | 74.3 | 42.6 | 81.2 | 52.3 | growth at 10 µM (OVCAR-8): 83.8%; growth at 10 µM (NCI/ADR-RES): 57.3%; growth at 10 µM (786-0): 67.6%; growth at 10 µM (A498): 89.1%; growth at 10 µM (ACHN): 104%; growth at 10 µM (RXF 393): 110%; growth at 10 µM (SN12C): 97.5%; growth at 10 µM (UO-31): 78.1%; growth at 10 µM (PC-3): 78%; growth at 10 µM (MCF7): 73.5%; growth at 10 µM (T47D): 46.7%; growth at 10 µM (MDA-MB-468): 36.6%
COc1ccc(-c2ccn(S(=O)(=O)c3ccc(C)cc3)n2)cc1 | 114 | 95.2 | 79.7 | 79.9 | 81 | 112 | 86.9 | 73.5 | 84.2 | 89.7 | 78.5 | 97 | 94.5 | 81.9 | 88.4 | 90 | 94.1 | 68.3 | 89.3 | 62 | growth at 10 µM (OVCAR-8): 83.4%; growth at 10 µM (NCI/ADR-RES): 78.7%; growth at 10 µM (786-0): 83%; growth at 10 µM (A498): 63.2%; growth at 10 µM (ACHN): 91.6%; growth at 10 µM (RXF 393): 86.3%; growth at 10 µM (SN12C): 86.9%; growth at 10 µM (UO-31): 75.9%; growth at 10 µM (PC-3): 81.2%; growth at 10 µM (DU-145): 93.7%; growth at 10 µM (MCF7): 88.3%; growth at 10 µM (T47D): 48%; growth at 10 µM (MDA-MB-468): 46.1%
CN1CCc2nc3sc(C(N)=O)c(N)c3c(-c3cccs3)c2C1 | -18 | 9 | 13 | -4 | 6 | -54 | 14 | 6 | 10 | 7 | 10 | -18 | 19 | 10 | 16 | 11 | 10 | -25 | -22 | 41 | growth at 10 µM (OVCAR-8): 7%; growth at 10 µM (NCI/ADR-RES): 19%; growth at 10 µM (786-0): 19%; growth at 10 µM (A498): -15%; growth at 10 µM (RXF 393): -43%; growth at 10 µM (SN12C): 11%; growth at 10 µM (UO-31): 11%; growth at 10 µM (PC-3): 21%; growth at 10 µM (DU-145): 10%; growth at 10 µM (MCF7): 12%; growth at 10 µM (T47D): 8%; growth at 10 µM (MDA-MB-468): -35%

Reference: ChEMBL document CHEMBL4715736, “Identification of anticancer agents based on the thieno[2,3-b]pyridine and 1H-pyrazole molecular scaffolds” (2016)
